Results as given in ChEMBL document CHEMBL1153426, “A structure-based approach to ligand discovery for 2C-methyl-D-erythritol-2,4-cyclodiphosphate synthase: a target for antimicrobial therapy” (J Med Chem, 2009).

Assay: Binding affinity to Escherichia coli BL21 (DE3) IspF at 10 degC in pH 7 sodium phosphate buffer by SPR binding assay; call rule not given here
How it was run: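 Recombinant E. coli IspF expressed in BL21(DE3), >95% pure, amine-coupled to CM5 chip at ~100 μg/mL in 10 mM acetate pH 5.5 (4500–5500 RU). Ligands 0.1 μM–10 mM in 50 mM sodium phosphate pH 7, 2 mM MgCl, 30 μL/min, 10 °C; triplicate injections, blank-subtracted.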

Structure (SMILES) | Kd | Kd (read-out: Kd)
Nc1nnc(-c2nonc2N)o1 | Not Active | –
O=C(O)CCCC(=O)Nc1ccc2c(c1)OCO2 | Not Active | –
NC(=O)CSc1cc(N)nc(N)n1 | Not Active | –
Nc1ccn([C@H]2O[C@@H](CO)[C@H]3OP(=O)(O)O[C@H]32)c(=O)n1 (mixture of isomers) | – | 20.5 mM
